# Experimental data from different studies.
# ATM: Serine-protein kinase ATM (ATM, Homo sapiens, UniProt Q13315)
# AMY2: Pancreatic alpha-amylase (AMY2, Sus scrofa, UniProt P00690)
# D14: D14 (Arabidopsis thaliana, UniProt Q9SQR3)
Structure (SMILES),target,test,setting,quantity,result
NC/C(=C\F)COc1cccc(Cn2c(=S)[nH]c(=O)c3[nH]cnc32)c1,"Muscarinic acetylcholine receptor M2 (CHRM2, Homo sapiens, UniProt P08172)","ligand displacement, radioligand",10 µM,inhibition,< 50%
Cc1cc(O)c(-c2ccc([C@@H](C)CN(C)C)cc2)c2c1[nH]c(=O)c1sccc12,ATM,"cell-free assay, inhibitor","0.1 µM, lysate",inhibition,6.43%
O=C1C[C@@H](c2ccccc2)Oc2cc(O)cc(O)c21,AMY2,"enzyme activity, inhibitor",50 µM,inhibition,25.2%
Cc1cc(S(=O)(=O)N[C@H]2CC[C@H](CN3CCN(c4ccc(C5CCC(=O)NC5=O)cc4F)CC3)CC2)ccc1Nc1ncc(C(F)(F)F)c(N2CCC[C@](C)(O)C2)n1 (stereo partly drawn),"Cyclin-dependent kinase 4 (CDK4, Homo sapiens, UniProt P11802)","binding, competition with immobilised ligand",1 µM,remaining binding,100%
O=c1c(O)c(-c2ccc(O)cc2)oc2c(Br)c(O)c(Br)c(O)c12,AMY2,"enzyme activity, inhibitor","50 µM, 30 min",inhibition,100%
CC1=CC(O/C=C2/C(=O)OC3c4ccccc4CC23)OC1=O (racemic),D14,"thermal stability, DSF",1 µM,ΔTm,-0.035 °C
COc1ccc2oc(-c3ccc4nc(N)oc4c3)c/c(=N\c3ccccc3NC(=O)CCN)c2c1,ATM,"binding, competition with immobilised ligand",1 µM,remaining binding,94%
CC1=C(/C=C/C(C)=C/C=O)C(C)(C)C[C@H](O)C1,D14,"thermal stability, DSF",10 µM,ΔTm,0.16 °C
CCCCC(=O)Nc1ccc(-c2ccc3ncn(CCC)c(=O)c3c2)cn1,"Ephrin type-A receptor 5 (EPHA5, Homo sapiens, UniProt P54756)","binding, competition with immobilised ligand",0.5 µM,remaining binding,84%
O=c1c(O)c(-c2ccc(O)cc2O)oc2cc(O)cc(O)c12,AMY2,"enzyme activity, inhibitor","50 µM, 30 min",inhibition,55.1%
CC(=O)/C=C/C=C(C)/C=C/C1=C(C)CC(O)CC1(C)C (stereo in doubt),D14,"thermal stability, DSF",1 µM,ΔTm,0.09 °C
COc1cc(O)c2c(c1)O[C@H](c1ccccc1)CC2=O,AMY2,"enzyme activity, inhibitor",50 µM,inhibition,12.8%
C[C@]1(O)CCCN(c2nc(Nc3ccc(S(=O)(=O)N[C@H]4CC[C@H](CN5CCN(c6ccc(C7CCC(=O)NC7=O)cc6F)CC5)CC4)cc3Cl)ncc2C(F)(F)F)C1 (stereo partly drawn),"Cyclin-dependent kinase 4, with cyclin D3 (CDK4, Homo sapiens, UniProt P11802)","binding, competition with immobilised ligand",1 µM,remaining binding,100%
CC1=C(/C=C/C(C)=C/C=O)C(C)(C)CCC1,D14,"thermal stability, DSF",1 µM,ΔTm,0 °C
O=c1c(O)c(-c2ccc(O)c(O)c2)oc2cc(O)cc(O)c12,AMY2,"enzyme activity, inhibitor",50 µM,inhibition,94.1%
C#Cc1cc(-c2cc(Nc3nc(N[C@@H](C)c4ccc(F)cn4)ncc3Cl)n[nH]2)ccc1C=O,"MAP kinase-activated protein kinase 5 (MAPKAPK5, Homo sapiens, UniProt Q8IW41)","enzyme activity, inhibitor",0.2 µM,inhibition,14.9%
O=c1c(O)c(-c2ccc(O)cc2)oc2cc(O)cc(O)c12,AMY2,"enzyme activity, inhibitor","50 µM, 30 min",inhibition,88.9%
C1=C/COCc2cc(ccc2OCCN2CCCC2)Nc2nccc(n2)-c2cccc(c2)COC/1,"Myosin-IIIb (MYO3B, Homo sapiens, UniProt Q8WXR4)",binding,0.1 µM,remaining binding,100%
